# Compound activity deposited in PubChem by several laboratories.
# SR-BI DiI inh: blocks mouse SR-BI lipid uptake from DiI-HDL; Q61009; ldlA[mSR-BI] CHO cells, DiI-HDL uptake fluorescence, 3 h; inhibition, % at 12.5 µM; 0.96% of 320,000 active; AID 488896;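 active = mean replicate inhibition of at least 70% and a set share of replicates each scoring 70 or more; inconclusive = meets just one of the two criteria; inactive = fails both criteria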
# V-ATPase pHluor: yeast V-ATPase proton transport regulation by pHLuorin; response, % at 10 µM; AID 504577; S. cerevisiae, pHLuorin cytosolic pH fluorescence; 0.37% of 350,000 active; in the data active = response mostly above about 7.3%, no sharp cut-off; inactive = mostly below about 5.4%; note: actives read high
# Vif imaging: HIV Vif inhibition; HEK293T cells, Vif self-association by quenched fluorescence, imaging, 24 h; inhibition, % at 7.49 µM; 0.35% of 340,000 active; in the data active = inhibition above about 50%, passing the limit was not always enough; inconclusive = no clear call, values can overlap the other calls; inactive = below about 31%
# CaV13 FRET inh: Disruptors of the CACNA1D IQ motif to Ca2+-dependent inactivation inhibitor domain association, primary screening, Förster resonance energy transfer in intact living …; 0.098% of 340,000 active; inhibition, % at 12.3 µM; HEK cells, CFP/YFP FRET ICDI-IQ, plate reader, 10 min; percent FRET-ratio fall versus neutral wells;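 active = mean replicate inhibition of at least 30% and at least 1% of replicates passing that level; inconclusive = only one of the two criteria is met; inactive = neither criterion is met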
# SR-BI DiI-HDL act: SR-BI HDL lipid transfer activation; CHO ldlA[mSR-BI] cells, DiI-HDL uptake fluorescence, 3 h; 100 = double the neutral-control signal; activation, % at 12.5 µM; 0.096% of 320,000 active;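 active = mean replicate activation of at least 60% and every replicate at or above 60%; inconclusive = mean or all-replicate condition met, but not both; inactive = mean below 60% and not all replicates reaching 60%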
#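 System: CHO ldlA[mSR-BI] cells / Medium: HEPES-buffered (25 mM, pH 7.4) F12 plus 0.5% BSA / Probe or stimulus: labelled HDL, 10 µg/mL / Doses: single compound concentration, delivered by pin transfer / Schedule: 3 h, 37 °C / Measured by: DiI fluorescence, bottom read / Measure: cell-associated DiI fluorescence as measure of HDL uptake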
# NTR1 agonist: NTR1 (human) agonism. 0.17% of 330,000 active. activation, % at 20 µM. P30989. NTR1-U2OS beta-arrestin-GFP spot imaging, agonist mode;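 active = activation at or above 40% of the spot to cytoplasm intensity ratio, with at least 20 cells analyzed; inconclusive = wells under 20 cells, flagged as cytotoxic or low count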
# Target sequence (P30989 whole entry, looked up): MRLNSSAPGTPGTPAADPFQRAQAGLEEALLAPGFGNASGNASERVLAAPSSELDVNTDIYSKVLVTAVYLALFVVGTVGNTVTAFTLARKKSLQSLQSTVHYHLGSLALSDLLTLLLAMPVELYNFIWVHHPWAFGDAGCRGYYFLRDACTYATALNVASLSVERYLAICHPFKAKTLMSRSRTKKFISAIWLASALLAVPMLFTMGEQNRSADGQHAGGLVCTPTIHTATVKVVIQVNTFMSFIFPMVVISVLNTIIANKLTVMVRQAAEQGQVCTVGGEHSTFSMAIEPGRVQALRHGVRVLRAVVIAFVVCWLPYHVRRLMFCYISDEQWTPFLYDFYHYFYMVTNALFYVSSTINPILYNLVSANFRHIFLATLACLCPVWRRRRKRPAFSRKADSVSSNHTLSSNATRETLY
# Numbers stand for hits; - = inactive; ? = inconclusive; . = not tested or not shown. In the library only some 1.7% were active in any assay of this set; here they are far more common.
SMILES,SR-BI DiI inh,V-ATPase pHluor,Vif imaging,CaV13 FRET inh,SR-BI DiI-HDL act,NTR1 agonist
O=C(CCC(=O)N1CCC2(CC1)OCCO2)Nc1nnc(C2CCCCC2)s1,-,-,-,-,-,-
COc1ccc(OC)c(N2C(=O)NC(=O)/C(=C/c3ccc([N+](=O)[O-])s3)C2=O)c1,-,125,-,-,-,-
N=C1c2ccccc2CN1NC(=O)C1CC1,-,-,-,-,66,-
CCCCCCCCn1sccc1=O,-,37,-,.,-,-
C[C@@H]1CN([C@H](C)CO)C(=O)c2c(c3ccccc3n2C)-c2ccccc2CO[C@H]1CN(C)Cc1ccc2c(c1)OCCN2C,.,-,-,-,.,.
CN1CCN(c2nc(N)cc(=O)[nH]2)CC1,-,-,-,-,-,-
O=C(N/N=C/c1c(O)n(C2CC2)c(=S)[nH]c1=O)c1ccccc1O,92,-,-,-,-,-
COC1/C=C/C=C(\C)Cc2cc(O)c(Cl)c(c2)N(C)C(=O)CC(OC(=O)C(C)C)C2(C)OC2C(C)C2CC1(O)NC(=O)O2 (stereo unspecified),-,-,64,-,-,.
O=C1NC(=O)C(=Cc2ccc(-c3ccc(Cl)cc3)o2)C(=O)N1,-,-,-,.,-,41
CC(C)(C)c1ccc(O)c(N=Cc2c(O)ccc3ccccc23)c1,113,-,-,-,-,-
Cc1ccc(C(=O)N[C@@H](C)CN2C3=NC[C@@H](Cc4ccccc4)N3C[C@H]2Cc2ccc(O)cc2)cc1Br,.,.,.,-,.,-
Cc1ccccc1-n1c(O)c(/C=N/NC(=O)c2ccccc2O)c(=O)[nH]c1=S,109,-,-,-,-,-
Cc1cccc(NP(=O)(Oc2ccccc2)Oc2ccccc2)c1C,76,-,-,-,-,-
O=C(N/N=C/c1c(O)n(-c2ccccc2)c(=S)[nH]c1=O)c1ccccc1,-,-,-,-,-,-
C=CC[N+]1(C)CC[C@]23c4c5ccc(O)c4O[C@H]2C(=O)CC[C@@]3(O)[C@H]1C5 (stereo partly specified),-,-,-,-,-,-
CC(=O)c1ccc2c(c1)C1C(Cl)C(Sc3ccccc3[N+](=O)[O-])CC1C(c1ccccc1[N+](=O)[O-])N2 (stereo unspecified),73,-,-,-,-,-
CN=C1CN(O)C(c2ccccc2)c2cc(Cl)ccc2N1 (stereo unspecified),-,-,-,-,-,.
NC1(C(=O)O)CCCc2ccc(N(CCCl)CCCl)cc21 (stereo unspecified),-,-,-,-,-,.
CCc1ccc(N2C(=O)NC(=O)C(Cc3ccc(OC)cc3OC)C2=O)cc1 (stereo unspecified),84,-,-,-,-,-
CCNC(=S)N1CCn2cccc2C1c1cccnc1 (stereo unspecified),-,-,-,-,-,-
COc1ccc(CNC(=O)CCC(=O)N2C[C@H]3C[C@H](C2)c2cccc(=O)n2C3)cc1,-,-,-,.,-,-
CN1CCCC1CCOC(C)(c1ccccc1)c1ccc(Cl)cc1 (stereo unspecified),-,-,-,-,-,.
COC1C(O)C(C)OC(OC2C(Oc3cccc4c(O)c5c(=O)oc6ccc(C)c7c(=O)oc(c34)c5c67)OC(C)C(O)C2O)C1O (stereo unspecified),-,-,51,-,-,.
CC1Oc2cc3c(-c4c(O)cc(O)c5c(O)c6c(cc45)OC(C)C(C)C6=O)c(O)cc(O)c3c(O)c2C(=O)C1C (stereo unspecified),80,-,-,.,-,-
COC(=O)C1=C(C)NC(=S)NC1c1ccc(N(CCCl)CCCl)cc1Cl (stereo unspecified),85,-,-,-,-,.
SMILES,SR-BI DiI inh,V-ATPase pHluor,Vif imaging,CaV13 FRET inh,SR-BI DiI-HDL act,NTR1 agonist
N=C1c2ccccc2CN1NC(=O)c1ccc(Cl)cc1,-,-,-,-,-,-
O=C1NCN(c2ccccc2)C12CCN(C(c1nnnn1Cc1ccccc1)C1CC1)CC2 (stereo unspecified),.,.,-,-,.,.
O=[N+]([O-])c1ccc(N2CCNCC2)c(Cl)c1,78,-,-,-,-,-
O=C1NC(=O)C(=Cc2ccc(-c3ccc(S(=O)(=O)N4CCOCC4)cc3)o2)C(=O)N1,-,-,-,-,-,-
CCOC(=O)c1c(N)n(CCCOC(=O)c2ccco2)c2nc3ccccc3nc12,-,-,-,-,-,-
COc1ccc(C(c2nnnn2-c2ccc3c(c2)OCCO3)N2CCC3(CC2)C(=O)NCN3c2ccccc2)cc1 (stereo unspecified),.,.,-,-,.,.
S=P1(Oc2ccccc2)Nc2ccccc2N1,-,-,-,-,-,.
C=Cn1ccnc1P(=S)(c1nccn1C=C)C1CCCCC1,-,-,-,-,-,-
CN1C(=O)/C(=C/c2ccc(Cl)s2)C(=O)NC1=S,-,25,-,-,-,.
CCCCCn1c(NC(=O)c2ccco2)c(C(=O)OCC)c2nc3ccccc3nc21,-,11,-,.,-,-
CC(C)(C)n1cccc1/C=C1\C(=O)NC(=O)N(c2ccccc2)C1=O,-,-,-,-,-,-
CCCNC(=O)N1[C@H]2CC[C@@H]1C(C(=O)OC)=C(c1cc3ccccc3s1)C2,-,-,-,-,-,-
C[C@H]1C(=O)O[C@@H]2CCN3CC=C(COC(=O)[C@](C)(O)[C@]1(C)O)[C@H]23,-,-,-,-,-,-
O=P(Nc1ccccc1)(Oc1ccccc1)Oc1ccccc1,-,-,-,-,-,-
COc1ccc(OC)c(N2C(=O)/C(=C/c3ccco3)C(=O)NC2=S)c1,.,.,.,.,.,-
CCCCCCCCc1ccc(O)cc1,-,27,-,.,-,-
Cc1ccc(N2C(=O)NC(=O)/C(=C\c3ccoc3)C2=O)cc1,-,5.9,-,-,-,-
CN1C(=O)C(=Cc2ccc(Sc3ccccc3)o2)C(=O)N(C)C1=O,-,-,-,-,-,-
COc1cc(C2c3cc4c(cc3CC3COC(=O)C32)OCO4)cc(OC)c1OC (stereo unspecified),-,-,87,.,-,-
COc1ccc(NC(=O)c2cn(CCC#N)nc2-c2cccc([N+](=O)[O-])c2)cc1,.,-,-,-,.,-
O=c1[nH]c(O)c(/C=C2/C=CC(c3cc(Cl)ccc3Cl)=N2)c(=O)[nH]1,-,-,-,-,-,46
CCN1CCN(C(=O)COc2ccc3oc4c(c3c2)CCCC4)CC1,72,-,-,-,-,-
CCS(=O)(=O)Nc1cccc(C(=C2CCCCC2)c2cnc[nH]2)c1,-,-,69,-,-,-
